For 83 variants, yeast fitness results are on record in the RNAGym collection of RNA variant scans (doi:10.1126/science.aae0568).

Fewer inactive variants are shown than the library holds.

The labels stand for the following.
B1: tRNA (parent)
chain: GUUCCGUUGGCGUAAUGGUAACGCGUCUCCCUCCUAAGGAGAAGACUGCGGGUUCGAGUCCCGUACGGAACG

In this series the parent is B1. As to the kind of experiment: yeast fitness relative to wild type (ratio to wild type); higher = fitter; tRNA-Arg(CCU), competitive growth, 37 C, YPD. The method in brief: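 For this measurement, the tRNA-Arg(CCU) gene was varied by chemical synthesis at a 3% per-site mutation rate across 69 sites, and each variant was placed at the native genomic locus in Saccharomyces cerevisiae. The pooled strains went through a 24-hour competition in YPD at 37°C in six parallel replicates, with amplicons from start and end populations read by 100-nucleotide paired-end sequencing. Darwinian fitness relative to wild type followed from the change in each genotype's frequency. Genotypes needed ≥ 100 starting reads, and estimates < 0.5 were set to 0.5.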
Consider C5G G51U C55G A65C, for which the yeast fitness was ≤ 0.5. Next, C5G G9A A20G: 0.553; C5G G10A C11G U16G C33G G58A A65G: ≤ 0.5. Consider C5G G12A G25A, for which the yeast fitness came out at 0.783. With C5G C34A A37U G44A G51A C55A A57U, the yeast fitness was ≤ 0.5. Then C5G C27U C34U G56C, with 0.646; and C5G G23A G25C, with ≤ 0.5; and C5G G6C G67A, with ≤ 0.5. Then C5G G41A, with 0.698; and C5G G41C, with 0.736. In the case of C5G G6C A37G G51C A57G, the yeast fitness was ≤ 0.5. Next, C5G G25A C34G A42U G50C U54C A70C: ≤ 0.5; C5G G51C C61G: 0.607.

C5G C27U G41C U53C: the yeast fitness was ≤ 0.5.

As for C5G C29U G39A, the yeast fitness was 0.671. Then C5G G25A C62G, with 0.648. Then C5G G10A G52A A70G, with 0.564; and C5G C60G, with 0.581; and C5G C60A, with 0.663. Then C5G C55G A70U, with ≤ 0.5.

Turning to C5G G48C C49U, the yeast fitness is 0.622. For C5G G17C A70U, the yeast fitness was ≤ 0.5. On to C5G G6A U53G A57C, for which the yeast fitness was ≤ 0.5. Next, C5G G9C A42G C49U U54C: 0.533; C5G G10C C22A U32C: ≤ 0.5; C5G G12A C46U G48A G52C: ≤ 0.5. Then C5G C31G C46A G63C A65U, with ≤ 0.5; and C5G G25A U59G, with 0.631. On to C5G G9C A21G, for which the yeast fitness was 0.531. With C5G G10C U19G A45C G51A, the yeast fitness was ≤ 0.5. Next, C5G C27A C31A A42C: ≤ 0.5; C5G G18C C61U A65C: ≤ 0.5; C5G G25A C61U: 0.716.

Consider C5G G12C A20U C24G C33A C46A C55A, for which the yeast fitness is ≤ 0.5.

C5G G9C A42G U54C: the yeast fitness stood at 0.641. Next, C5G G9C C30G C66U: ≤ 0.5; C5G C29G C34U: ≤ 0.5; C5G G41C G67C: 0.631. Next, C5G G18A A57G A65C: ≤ 0.5. Turning to C5G G12A C46U G52C, the yeast fitness was 0.61. Next, C5G C24U C61A A70C: ≤ 0.5.

Consider C5G G10A A20U U26C U35C C49A G56A U64A, for which the yeast fitness was ≤ 0.5.

Regarding C5G G41C U54A, the yeast fitness was ≤ 0.5. Then C5G C27U A36U C60G, with ≤ 0.5; and C5G G6C C46A, with ≤ 0.5. For C5G C34U U35C, the yeast fitness was found to be 0.545.

Consider C5G C60G A70C, for which the yeast fitness was 0.509. Then C5G G17C C46U G68A, with ≤ 0.5; and C5G G6A C29U C33G G38A G67U, with ≤ 0.5; and C5G C46U C49U, with 0.944. C5G G38C A69U: the yeast fitness was ≤ 0.5.

With C5G G23C C33U A43C U64A, the yeast fitness is ≤ 0.5. Then C5G G25A C46U G50C, with 0.593; and C5G G23A, with 0.668.

As for C5G G23C C31U A37C, the yeast fitness is ≤ 0.5. With C5G C27G U28A C30U G48A G58A C66U, the yeast fitness was ≤ 0.5. Turning to C5G C31U A36C G38A G50A, the yeast fitness is ≤ 0.5. Then C5G C46G C49U, with 0.646; and C5G G10C C30U G39C C55G, with ≤ 0.5; and C5G C46U C66A, with 0.524. Then C5G C31A A37C G48A G58C, with 0.565. With C5G G6A G25A, the yeast fitness was 0.675. C5G G6C U54C G56C G58A: the yeast fitness is ≤ 0.5. Then C5G C30U G44C, with ≤ 0.5.

With C5G G39A A43U, the yeast fitness is 0.575. Then C5G C61G A69C, with 0.574. Regarding C5G C31U C60U A69G, the yeast fitness is ≤ 0.5. Turning to C5G G23A A69C, the yeast fitness was ≤ 0.5. Then C5G G9A C27G C61U, with ≤ 0.5; and C5G C27G A65C A70C, with 0.552. As to C5G G9C, the yeast fitness was found to be 0.696.

Take C5G C27G G38C G56C: the yeast fitness was ≤ 0.5.

On to C5G C29A G56A, for which the yeast fitness was 0.615. Consider C5G G9A C11U A21U C22U A57C C60G, for which the yeast fitness was 0.535. For the variant C5G C55U G67A, the yeast fitness stood at 0.598. For C5G G6C C24U C46A, the yeast fitness amounted to 0.559. Next, C5G C33G C60G C66G: 0.584; C5G C33A G41C A65C: ≤ 0.5; C5G C29G: 0.779. Then C5G C29A, with 0.604; and C5G C29U, with 0.793. Then C5G C46A, with 0.917; and C5G C46U, with 0.88.
